These results are taken from ChEMBL document CHEMBL4699413, “Structure-guided discovery of selective methionyl-tRNA synthetase inhibitors with potent activity against Trypanosoma brucei” (RSC Med Chem, 2020).

Usually IC50 stands for the concentration at which inhibition is half-maximal. A word on the EC50: it is the concentration giving half of the maximal effect. A word on the CC50: it is the concentration that lowers cell viability or growth by half.

The nature of data set [1]: Inhibition of recombinant N-terminal His6-tagged trypanosoma brucei brucei 427 Methionyl-tRNA synthetase (237 to 773 residues) expressed in Escherichia coli assessed as ATP depletion using L-methionine and tRNA as substrate by Kinase-Glo luminescence assay.
For data set [2], the system named is Trypanosoma brucei brucei. Put plainly: Antitrypanosomal activity against blood stream form of Trypanosoma brucei brucei 427 assessed as parasite growth inhibition incubated for 48 hrs by alamar blue dye based assay. Format: functional, organism-based. The conditions noted are these: Trypanosoma brucei, 427, 48 h. The procedure, abridged: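 Bloodstream-form BSF 427 parasites in HMI-9 with 10% heat-inactivated FBS and penicillin/streptomycin, 37 °C, 5% CO₂; 10 000 cells/well initial inoculum; serial 3-fold dilutions in triplicate; Alamar Blue read at 48 h. Pentamidine control.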
A general note: Alamar Blue is a resazurin reagent that responds to reducing activity.

The test system of data set [3] is mitochondrial MetRS (mitochondrial protein synthesis). Briefly: Selectivity index, ratio of EC50 for inhibition of mitochondrial MetRS-mediated mitochondrial protein synthesis in human HepG2 cells to EC50 for antitrypanosomal activity against blood stream form of Trypanosoma brucei brucei 427. The following applies: read-out: Ratio EC50. Format: toxicity, cell-based.

Data set [4] in a line: Cytotoxicity against human WIL2-NS cells assessed as reduction in cell viability after 48 hrs by alamar blue dye based assay. The procedure, abridged: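 CRL-8155 lymphocytic cells in RPMI with 10% heat-inactivated FBS, 2 mM L-glutamine, 0.4 mM sodium pyruvate, penicillin/streptomycin, 37 °C, 5% CO₂; 30 000 cells/well; quadruplicate serial 3-fold dilutions from 50 µM (or 25 µM); AlamarBlue at 48 h, 50 µM quinacrine as background; percent inhibition versus untreated wells; single experiment.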

Data set [5] is described as follows: Ratio of drug level in brain to plasma in Swiss Webster mouse at 5 mg/kg, ip measured after 60 mins by LC-MS analysis. The format is ADME, organism-based. The conditions noted are these: 1 h. The procedure, abridged: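 Swiss Webster mice, triplicate, 5 mg kg⁻¹ IP in 7% Tween80, 5% DMSO, 3% EtOH in saline; plasma and brain collected 1 h post-dose; brain homogenized in water, extracts measured by LC-MS/MS; brain levels corrected for 3% v/w blood content.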

The target in data set [6] is T1, Methionine--tRNA ligase, mitochondrial (Homo sapiens, UniProt Q96GW9).
T1 sequence (Q96GW9 whole entry): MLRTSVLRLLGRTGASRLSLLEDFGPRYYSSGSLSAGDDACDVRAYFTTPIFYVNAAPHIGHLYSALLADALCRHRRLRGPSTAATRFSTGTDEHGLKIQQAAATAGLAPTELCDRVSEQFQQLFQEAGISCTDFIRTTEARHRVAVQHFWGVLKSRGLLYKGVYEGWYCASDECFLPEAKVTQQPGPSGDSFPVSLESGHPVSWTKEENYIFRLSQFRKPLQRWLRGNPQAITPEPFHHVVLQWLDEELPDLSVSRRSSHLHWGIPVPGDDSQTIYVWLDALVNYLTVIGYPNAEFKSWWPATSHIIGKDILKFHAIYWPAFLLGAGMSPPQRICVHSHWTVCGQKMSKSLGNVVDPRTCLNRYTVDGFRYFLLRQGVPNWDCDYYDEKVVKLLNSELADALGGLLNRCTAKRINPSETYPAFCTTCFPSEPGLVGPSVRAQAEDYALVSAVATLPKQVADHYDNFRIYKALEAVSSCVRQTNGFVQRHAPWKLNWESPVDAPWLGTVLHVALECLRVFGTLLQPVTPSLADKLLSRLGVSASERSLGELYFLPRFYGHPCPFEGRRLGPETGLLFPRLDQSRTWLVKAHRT
Briefly: Inhibition of mitochondrial MetRS-mediated mitochondrial protein synthesis in human HepG2 cells measured after 6 days by ELISA. The format is cell-based. In a few lines:
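HepG2 seeded 6000 cells/well on collagen-coated plates, grown 24 h in DMEM/F12 with 10% FBS, pyruvate, antibiotics; then serial 3-fold dilutions from 25 µM in duplicate, 6 days at 37 °C, medium with compound refreshed every 48 h; paraformaldehyde-fixed, COX-1 quantified by in-cell ELISA. Chloramphenicol control.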
(In general: An ELISA detects its analyte on a solid surface through an enzyme-linked reagent.)

Data set [7] is described as follows: Cytotoxicity against human HepG2 cells assessed as reduction in cell viability after 48 hrs by alamar blue dye based assay.

For `O=c1[nH]c(Cc2ccc(Cl)cc2Cl)cn1Cc1nc2ccccc2[nH]1`, in data set [1], the half-maximal inhibitory concentration (IC50) is less than 40 nM. For the same compound, the EC50 in data set [2] was 350 nM.

On to `O=c1n(Cc2nc3nc(F)ccc3[nH]2)cc(Cc2ccc(Cl)cc2Cl)n1CC(F)F`, for which, in data set [3], the selectivity ratio turned out to be 30. Also, the CC50 at 48 h in data set [4] was 33300 nM; in data set [7] it was more than 50000 nM. The BPR in data set [5] is reported as 0%. The EC50 in data set [6] was found to be 175 nM; in data set [2] it was 5.9 nM.

Take `CCCn1c(Cc2ccc(Cl)cc2Cl)cn(Cc2nc3nc(F)ccc3[nH]2)c1=O`: the selectivity ratio in data set [3] turned out to be 38. Besides, the CC50 at 48 h in data set [4] and in data set [7] was more than 50000 nM in each case. Besides, the BPR in data set [5] was found to be 5.5%. Moreover, the figures for the half-maximal effective concentration (EC50) in data set [6] and in data set [2] were 195 nM and 5.1 nM, respectively.

`COc1cc(Cl)c(-c2cccc3nc(Cc4nc5nc(Cl)ccc5[nH]4)cn23)cc1OC`: in data set [3], the selectivity ratio stood at 154. Moreover, the CC50 at 48 h in data set [4] came out at 19000 nM; in data set [7], 28200 nM. Besides, the BPR in data set [5] is recorded as 0.5%. Further, the EC50 in data set [6] was determined as 478 nM; in data set [2], 3.1 nM.

For the compound `CCn1c(Cc2ccc(Cl)cc2Cl)cn(Cc2nc3nc(F)ccc3[nH]2)c1=O`, the selectivity ratio in data set [3] worked out at 85. In addition, the CC50 at 48 h in data set [4] and in data set [7] was more than 50000 nM throughout. In addition, the BPR in data set [5] amounted to 0.1%. Besides, the values for the concentration giving a half-maximal response (EC50) in data set [6] and in data set [2] were 290 nM and 3.4 nM, respectively.

Consider `CCn1c(Cc2ccc(OC)cc2Cl)cn(Cc2nc3nc(Cl)ccc3[nH]2)c1=O`, for which the selectivity ratio in data set [3] came out at 39. Further, the CC50 at 48 h in data set [4] and in data set [7] was more than 50000 nM in each case. In addition, in data set [5], the BPR came out at 0%. For the same compound, the 50% effective concentration (EC50) in data set [6] stood at 39 nM; in data set [2], 1 nM.
